These results are taken from ChEMBL document CHEMBL1132904, “'Double-Drugs'--a new class of prodrug form of an HIV protease inhibitor conjugated with a reverse transcriptase inhibitor by a spontaneously cleavable linker” (Bioorg Med Chem Lett, 2000).

Broadly, the solubility is the dissolved amount per volume that the medium holds. Read a high solubility as much dissolved substance. Usually EC50 stands for the midpoint of the concentration-response curve. High values mean a need for much substance, low ones an effect from little substance. What is called inhibition is the share of the control response that was lost under treatment. Higher therefore signals strong suppression.

≈ marks a conversion by molar mass, not a printed value. Calls of active or inactive are those of the source. No cut-off for these calls is given here.

Data set [1] addresses Human immunodeficiency virus type 1 protease (Human immunodeficiency virus 1) (UniProt Q72874). Put plainly: Inhibitory activity against HIV protease; Active.
Data set [2] is described as follows: Water solubility by RP-HPLC. In kind it is ADME. Summed up:
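Aliquots of compound solutions were injected onto HPLC. Dissolved concentration was determined by comparison of peak area.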

For the next data set, the system named is MOLT-4. The experiment in a line: Compound was evaluated for anti-HIV activity against HIV-1Lal inoculated with Molt-4 cells. The note with it: Homo sapiens. In kind it is functional, cell-based. In a few lines: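 HIV-1 LAI (100 TCID50) was inoculated together with 4-fold serial dilutions of compound onto Molt-4 cells at 5000 cells/well. Cultures were kept 7 days. Surviving cells were quantified by WST-8 assay, and EC50 was calculated from the ratios of surviving cells.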

Data set [3] addresses Human immunodeficiency virus type 1 protease (Human immunodeficiency virus 1) (UniProt Q72874). Put plainly: Compound was evaluated for the percentage inhibition of HIV protease at 5 uM.
A short description of data set [4]: Therapeutic index was determined. The note with it: read-out: Therapeutic index.
The test system of data set [5] is Human immunodeficiency virus 1. Put plainly: Relative potency of compound to that of AZT was determined.
The target of data set [6] is Human immunodeficiency virus type 1 protease (Human immunodeficiency virus 1, UniProt Q72874). The experiment in a line: Inhibitory activity against HIV-1 IIIB/CEM-SS protease.

Take `CC(C)(C)NC(=O)[C@H]1N(C(=O)[C@@H](O)[C@H](Cc2ccccc2)NC(=O)CC(C)(C)C(=O)O)CSC1(C)C`: the result in data set [1] was Active.

Consider `Cc1ccccc1CNC(=O)[C@H]1N(C(=O)[C@@H](O)[C@H](Cc2ccccc2)NC(=O)CC(C)(C)C(=O)O)CSC1(C)C`, for which the outcome in data set [1] was Active.

On to `Cc1cccc(C)c1OCC(=O)N[C@@H](Cc1ccccc1)[C@H](OC(=O)CCCC(=O)O)C(=O)N1CSC(C)(C)[C@H]1C(=O)NC(C)(C)C`, for which the result in data set [1] was Active.

Turning to `Cc1cn(C2CC(N=[N+]=[N-])C(COC(=O)CCN)O2)c(=O)[nH]c1=O` (stereo not drawn), in data set [1], the result was Active.

Take `Cc1cccc(C)c1OCC(=O)N[C@@H](Cc1ccccc1)[C@H](OC(=O)CCCC(=O)NCC(=O)OCC1OC(n2cc(C)c(=O)[nH]c2=O)CC1N=[N+]=[N-])C(=O)N1CSC(C)(C)[C@H]1C(=O)NC(C)(C)C` (stereo partly drawn) [KNI-1039]: the concentration in solution in data set [2] (solubility) came to 371 µg/mL (≈ 380 µM). This compound came in with an EC50 in the data set with MOLT-4 of 0.1 nM. The compound further displayed an inhibition in data set [3] of 55%. Moreover, the selectivity ratio in data set [4] was greater than 2000. The same compound showed a Relative potency in data set [5] of 62.

Consider `Cc1cccc(C)c1OCC(=O)N[C@@H](Cc1ccccc1)[C@H](OC(=O)CCC(=O)NCC(=O)OCC1OC(n2cc(C)c(=O)[nH]c2=O)CC1N=[N+]=[N-])C(=O)N1CSC(C)(C)[C@H]1C(=O)NC(C)(C)C` (stereo partly drawn) [KNI-1038], for which, in data set [2], the solubility amounted to 290 µg/mL (≈ 301 µM). This compound also came in with an EC50 in the data set with MOLT-4 of 5.3 nM. In data set [3], the inhibition turned out to be 37%. The compound further returned a Relative potency in data set [5] of 1.2.

Turning to `Cc1cccc(C)c1OCC(=O)N[C@@H](Cc1ccccc1)[C@H](OC(=O)CCC(=O)OCC1OC(n2cc(C)c(=O)[nH]c2=O)CC1N=[N+]=[N-])C(=O)N1CSC(C)(C)[C@H]1C(=O)NC(C)(C)C` (stereo partly drawn), the EC50 in data set [6] was 189 nM.

`Cc1cccc(C)c1OCC(=O)N[C@@H](Cc1ccccc1)[C@H](OC(=O)CCC(=O)NCCC(=O)OCC1OC(n2cc(C)c(=O)[nH]c2=O)CC1N=[N+]=[N-])C(=O)N1CSC(C)(C)[C@H]1C(=O)NC(C)(C)C` (stereo partly drawn) [KNI-1046] came in with a solubility in data set [2] of 373 µg/mL (≈ 382 µM). The same compound displayed an EC50 with MOLT-4 of 1 nM. Further, in data set [3], the inhibition is 7%. Further, the Relative potency in data set [5] is 6.2.

With `Cc1cccc(C)c1OCC(=O)N[C@@H](Cc1ccccc1)[C@H](O)C(=O)N1CSC(C)(C)[C@H]1C(=O)NC(C)(C)C`, in the data set with MOLT-4, the EC50 turned out to be 92 nM.

In the case of `Cc1cn([C@H]2C[C@H](N=[N+]=[N-])[C@@H](CO)O2)c(=O)[nH]c1=O` [ZIDOVUDINE], in the data set on MOLT-4, the response was half-maximal at 6.2 nM (EC50).

`Cc1ccccc1CNC(=O)[C@H]1N(C(=O)[C@H](O)[C@@H](Cc2ccccc2)NC(=O)CC(C)(C)C(=O)OCC2OC(n3cc(C)c(=O)[nH]c3=O)CC2N=[N+]=[N-])CSC1(C)C` (stereo partly drawn): the result in data set [1] was Active.

For `Cc1cn(C2CC(N=[N+]=[N-])C(COC(=O)C(C)(C)CC(=O)N[C@H](Cc3ccccc3)[C@@H](O)C(=O)N3CSC(C)(C)[C@H]3C(=O)NC(C)(C)C)O2)c(=O)[nH]c1=O` (stereo partly drawn), the outcome in data set [1] was Active.

For the compound `Cc1cccc(C)c1OCC(=O)N[C@@H](Cc1ccccc1)[C@H](OC(=O)CCC(=O)O)C(=O)N1CSC(C)(C)[C@H]1C(=O)NC(C)(C)C`, the outcome in data set [1] was Active.

`Cc1cccc(C)c1OCC(=O)N[C@@H](Cc1ccccc1)[C@H](OC(=O)CCCC(=O)NCCC(=O)OCC1OC(n2cc(C)c(=O)[nH]c2=O)CC1N=[N+]=[N-])C(=O)N1CSC(C)(C)[C@H]1C(=O)NC(C)(C)C` (stereo partly drawn): in data set [2], the solubility was determined as 235 µg/mL (≈ 237 µM). Further, the midpoint of the response with MOLT-4, the EC50, lay at 3.4 nM. In data set [3], the inhibition stood at 12%. The Relative potency in data set [5] worked out at 1.8.

For `Cc1cn(C2CC(N=[N+]=[N-])C(COC(=O)CN)O2)c(=O)[nH]c1=O` (stereo not drawn), the outcome in data set [1] was Active.
